Data set [1] deals with Plasmodium falciparum. The data set can be described thus: Relative antiplasmodial activity (IC50) compared to Pyr against Plasmodium falciparum K1CB1 DHFR double-mutant (C59R/S108N). In kind it is functional.
Data set [2] can be described thus: Safety ratio is cytotoxicity to vero cells/IC50 K1. The class given is toxicity, cell-based. As to conditions: monkey, read-out: Safety ratio. In a few lines: (§1)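 Ratio of the cytotoxicity IC50 (vero, KB or BC cells, Skehan protocol) to the antiplasmodial IC50 against K1CB1 (C59R+S108N DHFR). […] Label was added at 24 h and cultures ran a further 18-24 h. Final DMSO was 0.1%.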

The nature of data set [3]: Safety ratio is cytotoxicity to BC cells/IC50 K1. The class given is toxicity, cell-based. Conditions: human, BC cells (breast cancer); read-out: Safety ratio. In a few lines:
as §1

Data set [4] concerns the target Bifunctional dihydrofolate reductase-thymidylate synthase (Plasmodium falciparum K1) (UniProt P13922). Description: Inhibition of the wild-type dihydrofolate reductase (DHFR) relative to Pyr. In a few lines:
(§2)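 Assayed at 25 °C in 50 mM TES pH 7.0, 75 mM β-mercaptoethanol, 1 mg/mL BSA, with 100 µM H2folate and 100 µM NADPH. A340 was followed. Ki was derived from IC50 = Ki(1+[S]/Km), assuming competitive inhibition.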

The subject of another data set is Vero. The data set can be described thus: Cytotoxicity by the selective inhibition against African green monkey kidney […] (vero cells). The class given is functional, cell-based. Conditions: Chlorocebus sabaeus.
Data set [5] deals with Bifunctional dihydrofolate reductase-thymidylate synthase (Plasmodium falciparum K1), P13922 [UNDEFINED MUTATION]. The data set can be described thus: Ratio of Inhibition of the S108N mutant of dihydrofolate reductase (DHFR) to inhibition of wild type dihydrofolate reductase.
Bifunctional dihydrofolate reductase-thymidylate synthase (Plasmodium falciparum K1), P13922 [UNDEFINED MUTATION], sequence (P13922 whole entry, looked up, stated change not applied): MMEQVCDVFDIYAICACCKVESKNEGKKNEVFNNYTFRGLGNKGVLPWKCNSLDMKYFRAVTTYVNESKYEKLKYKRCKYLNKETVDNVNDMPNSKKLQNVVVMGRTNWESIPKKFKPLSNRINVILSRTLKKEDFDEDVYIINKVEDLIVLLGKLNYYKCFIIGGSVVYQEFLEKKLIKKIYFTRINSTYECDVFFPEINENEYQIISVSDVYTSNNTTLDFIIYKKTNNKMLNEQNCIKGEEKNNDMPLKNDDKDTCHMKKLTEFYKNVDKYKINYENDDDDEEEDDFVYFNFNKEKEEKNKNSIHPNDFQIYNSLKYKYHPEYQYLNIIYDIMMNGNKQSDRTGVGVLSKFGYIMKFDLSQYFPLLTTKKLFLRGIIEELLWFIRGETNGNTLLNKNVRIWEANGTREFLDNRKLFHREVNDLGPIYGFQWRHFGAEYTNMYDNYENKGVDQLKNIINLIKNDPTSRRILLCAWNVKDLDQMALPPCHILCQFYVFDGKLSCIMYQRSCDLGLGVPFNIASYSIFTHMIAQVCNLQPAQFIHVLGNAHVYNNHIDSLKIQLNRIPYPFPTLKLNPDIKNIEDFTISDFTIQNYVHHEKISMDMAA
Data set [6] has the same test system. The data set can be described thus: Ratio of Inhibition of the C59R+S108N mutant of dihydrofolate reductase (DHFR) to inhibition of wild type dihydrofolate reductase.
The nature of data set [7]: Safety ratio is cytotoxicity to KB cells/IC50 TM4. In kind it is toxicity, cell-based. Conditions: human, KB cells (epidermoid carcinoma); read-out: Safety ratio. In a few lines:
(§3)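 Ratio of the cytotoxicity IC50 (KB or BC cells, Skehan protocol) to the antiplasmodial IC50 against TM4/8.2 (wild-type DHFR). […] Label was added after 24 h and cultures ran a further 18-24 h.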

Data set [8] can be described thus: Safety ratio is cytotoxicity to KB cells/IC50 K1. The class given is toxicity, cell-based. Conditions: human, KB cells (epidermoid carcinoma); read-out: Safety ratio. In a few lines:
as §1

The next data set relates to BC. Description: Cytotoxicity against human breast cancer cells. In kind it is functional, cell-based.
The subject of a further data set is KB. The data set can be described thus: Cytotoxicity against human epidermoid carcinoma KB cell. The class given is functional, cell-based.
Data set [9] is described as follows: Safety ratio is cytotoxicity to BC cells/IC50 TM4. In kind it is toxicity, cell-based. As to conditions: human, BC cells (breast cancer); read-out: Safety ratio. In a few lines:
as §3

The target in data set [10] is Bifunctional dihydrofolate reductase-thymidylate synthase (Plasmodium falciparum K1) (UniProt P13922). The data set can be described thus: Inhibition of the S108N mutant of dihydrofolate reductase (DHFR) relative to Pyr. In a few lines: as §2
Bifunctional dihydrofolate reductase-thymidylate synthase (Plasmodium falciparum K1), sequence (P13922 whole entry, looked up): as the sequence (P13922 whole entry, looked up, stated change not applied) above
In data set [11] the target is Bifunctional dihydrofolate reductase-thymidylate synthase (Plasmodium falciparum K1, UniProt P13922, S108N). The data set can be described thus: Inhibition of the S108N mutant of dihydrofolate reductase (DHFR). The method in brief: (§4)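 Assay at 25 °C: 50 mM TES pH 7.0, 75 mM β-mercaptoethanol, 1 mg/mL BSA, 100 µM H2folate and 100 µM NADPH. NADPH oxidation followed at 340 nm. Ki derived from IC50 as Ki(1+[S]/Km), assuming competitive inhibition.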
Bifunctional dihydrofolate reductase-thymidylate synthase (Plasmodium falciparum K1, UniProt P13922, S108N), sequence (P13922 whole entry, looked up, stated change not applied): as above

The subject of data set [12] is Plasmodium falciparum. Description: Safety ratio as cytotoxicity in vero cells relative to IC50 TM4. In kind it is functional.
Data set [13] concerns Plasmodium falciparum. The data set can be described thus: In vitro relative antiplasmodial activity (IC50) compared to Pyr against Plasmodium falciparum TM4/8.2 wild-type. The class given is functional.
Data set [14] deals with Bifunctional dihydrofolate reductase-thymidylate synthase (Plasmodium falciparum K1, UniProt P13922). The data set can be described thus: Inhibition of the C59R+S108N mutant of dihydrofolate reductase (DHFR). In a few lines: as §4
Bifunctional dihydrofolate reductase-thymidylate synthase (Plasmodium falciparum K1, UniProt P13922), sequence (P13922 whole entry): as the sequence (P13922 whole entry, looked up, stated change not applied) above
Data set [15] has as its system Plasmodium falciparum. Description: In vitro antiplasmodial activity (IC50) against Plasmodium falciparum wtTM4/8.2. The class given is functional, organism-based.
Data set [16] relates to Plasmodium falciparum. The data set can be described thus: IC50 ratio against Plasmodium falciparum K1CB1/TM4. The class given is functional.
Data set [17] has as its target T1, Dihydrofolate reductase (Homo sapiens) (UniProt P00374).
T1 sequence (whole entry): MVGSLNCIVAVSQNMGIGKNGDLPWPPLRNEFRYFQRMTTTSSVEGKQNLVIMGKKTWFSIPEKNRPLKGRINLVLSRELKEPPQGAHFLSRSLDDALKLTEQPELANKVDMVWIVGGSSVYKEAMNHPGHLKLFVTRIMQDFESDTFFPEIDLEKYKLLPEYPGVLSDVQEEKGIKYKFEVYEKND
The data set can be described thus: Cytotoxicity by selective inhibition against human dihydrofolate reductase (DHFR);NA is no inhibition.

Data set [18] deals with Bifunctional dihydrofolate reductase-thymidylate synthase (Plasmodium falciparum K1) (UniProt P13922). The data set can be described thus: Inhibition of Plasmodium falciparum wild-type dihydrofolate reductase (DHFR) relative to Pyrimethamine.
Data set [19] shares this target. The data set can be described thus: Inhibition of the C59R+S108N mutant of dihydrofolate reductase (DHFR) relative to Pyr. In a few lines:
as §2

The target is the same in data set [20]. The data set can be described thus: Inhibition of S108N mutant dihydrofolate reductase (DHFR)relative to Tmp. In a few lines: as §2
The target is the same in data set [21]. Description: Inhibition of the C59R+S108N mutant of dihydrofolate reductase (DHFR)relative to Tmp. The method in brief:
as §2

The target is the same in data set [22]. Description: Inhibition of the wild-type dihydrofolate reductase (DHFR) relative to Tmp. The method in brief:
as §2

SMILES strings stand for the structures. Active and inactive are the calls of the source. The calls are words filed in the database; no cut-off is given here. A value given as a limit tells only on which side of the number the result lay.

The record followed here is ChEMBL document CHEMBL1135602 (J Med Chem, 2002).

Usually IC50 stands for the midpoint of a concentration-inhibition curve. What is called Ki is the dissociation constant of the complex between target and ligand, obtained from inhibition or displacement.

As for `CCc1nc(N)nc(N)c1-c1ccccc1`, the Relative activity with Plasmodium falciparum [1] turned out to be 0.1; in data set [4] it was 3.8; in data set [10] it was 0.2; in the data set on Plasmodium falciparum [13], 8.7. The selectivity ratio was 96 in [2]; above 151 in data set [3]; above 714 in [7]; above 151 in [8]; above 714 in data set [9]. In addition, the IC50 with Vero is 320000 nM; in the data set with BC, above 500000 nM; in the data set on KB, above 500000 nM; in the data set with Plasmodium falciparum [15], 700 nM. Also, the Ratio in data set [5] was found to be 2; in data set [6], 3.8; in the data set on Plasmodium falciparum [16], 4.7. Also, the inhibition constant Ki amounted to 4.5 nM in data set [11] and 8.7 nM in data set [14]. Besides, the Safety ratio with Plasmodium falciparum [12] is 444.

Take `Nc1nc(N)c(-c2ccccc2)c(CCCc2ccccc2)n1`: the selectivity ratio in [2] is above 22; in [3], above 217; in data set [7] it was above 2500; in [8] it was above 217; in data set [9], above 2500. Moreover, the IC50 in the data set on Vero was above 50000 nM; in the data set with BC, above 500000 nM; in the data set with KB it was above 500000 nM; with Plasmodium falciparum [15], 200 nM. The values for the Ratio (in [5]; in [6]; in the data set on Plasmodium falciparum [16]) were 1.8, 4.8 and 11.5, respectively. The NI result in [17] was “inactive”. Besides, the figures for the Ki in [11] and in data set [14] were 0.9 nM and 2.4 nM, respectively. The Safety ratio in the data set with Plasmodium falciparum [12] is above 250. Further, the Relative activity in data set [18] came out at 0.9.

For the molecule `CCOc1cc(Cc2cnc(N)nc2N)ccc1OCc1cc(OC)c(OC)c(OC)c1`, the IC50 was 34000 nM in the data set with Vero, 139000 nM with BC and 102000 nM in the data set with KB. Further, in data set [17], the NI result was “inactive”.

Consider `CCc1nc(N)nc(N)c1-c1ccc(-c2ccccc2)cc1`, for which the Relative activity with Plasmodium falciparum [1] was 0.1; in data set [4], 313; in [10], 14.7; in [19], 13.5; with Plasmodium falciparum [13] it was 163.8. For the same molecule, the Ratio in data set [5] amounted to 2.2; in data set [6], 3.9; in the data set with Plasmodium falciparum [16], 0.3. Further, the inhibition constant Ki in [11] was 421 nM; in data set [14], 730 nM. The IC50 with Plasmodium falciparum [15] came to 13100 nM.

For `CCCOc1cc(Cc2cnc(N)nc2N)ccc1OCc1cc(OC)c(OC)c(OC)c1`, the IC50 in the data set on Vero worked out at 13000 nM; in the data set with BC, 56000 nM; with KB, 180000 nM. Further, the NI result in data set [17] was “inactive”.

Consider `COc1cc(COc2cc(Cc3cnc(N)nc3N)ccc2OCc2ccccc2)cc(OC)c1OC`, for which the Relative activity in data set [20] stood at 1.4; in data set [21] it was 2.1; in data set [22] it was 1.2. Moreover, the Ratio in data set [5] turned out to be 2.5; in [6] it was 41.5; with Plasmodium falciparum [16] it was 0.9. Also, the figures for the Ki in data set [11] and in data set [14] were 180 nM and 503 nM, respectively. In addition, the IC50 in the data set with Plasmodium falciparum [15] is 19000 nM.

For `CCc1nc(N)nc(N)c1-c1ccc(C)cc1`, the Relative activity in the data set with Plasmodium falciparum [1] was 0.4; in data set [4], 0.7; in [10] it was 0.4; in [19], 0.3; with Plasmodium falciparum [13], 1.2. In addition, the Ratio in [5] amounted to 26.5; in data set [6], 36.8; in the data set on Plasmodium falciparum [16] it was 127. For the same molecule, the Ki was 10.6 nM in [11] and 14.7 nM in data set [14]. In the data set on Plasmodium falciparum [15], this molecule displayed a concentration for half-maximal inhibition (IC50) of 100 nM.
